# The source made the active and inactive calls. The calls are words filed in the database; no cut-off is given here. Where a SMILES comes first, the peptide text is derived from it. [ ]: non-standard residue; d: D form. aThr = C[C@H](O)[C@H](N)C(=O)O
# Experiments:
# [1] = Cytotoxicity against human CEM-SS cells infected with HIV1 3B after 6 days by XTT assay; type: cell-based; conditions: read-out: TC50
# [2] = tested on: Human immunodeficiency virus 1; assay: Antiviral activity against HIV1 3B infected in human CEM-SS cells assessed as inhibition of viral replication after 6 days by XTT assay; type: functional, organism-based
# In short: (§1)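 Peptides were added in triplicate at six serial concentrations, 0.32–100 μg/ml. Cultures were held at 37°C, 5% CO2 for 6 days, then stained with XTT. EC50 (virus inhibition) and TC50 (cell viability) were derived from the XTT read-out, and TI was taken from these.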
# [3] = Therapeutic index, ratio of TC50 for human CEM-SS cells infected with HIV1 3B to EC50 for HIV1 3B infected in human CEM-SS cells; type: cell-based; conditions: read-out: TI
# In short: as §1, with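 “CEM-SS cells (2.5 × 10^3/well) in RPMI 1640 with 10% heat-inactivated FBS were infected with HIV-1 IIIB (MOI 0.0005–0.001). Peptides” for “Peptides”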
# Escherichia coli = assay: Antibacterial activity against Escherichia coli K-12; type: functional, organism-based
# [4] = Human immunodeficiency virus 1, 3B, CEM-SS, 144 h
Molecule,CC50 at 144 h [1],"EC50 [2, 4]",selectivity ratio [3],Activity (Escherichia coli),EC50 ([2]; cem-ss)
CC[C@H](C)[C@H](NC(=O)[C@H](CC(C)C)NC(=O)[C@@H]1CCCN1C(=O)[C@H](Cc1ccccc1)NC(=O)[C@H](CC(C)C)NC(=O)[C@@H](N)Cc1ccccc1)C(=O)N[C@H](C(=O)N[C@@H](CO)C(=O)N[C@@H](Cc1ccccc1)C(=O)N[C@@H](CC(C)C)C(=O)N[C@@H](CO)C(=O)N[C@@H](CCCCN)C(=O)N[C@H](C(=O)N[C@@H](CC(C)C)C(=O)O)C(C)C)[C@H](C)O,34.6 µM,16.7 µM,2.07,–,–
CC[C@H](C)[C@H](NC(=O)[C@H](CCCCN)NC(=O)[C@H](CCC(=O)O)NC(=O)[C@H](CCCCN)NC(=O)[C@H](CO)NC(=O)[C@H](CCCCN)NC(=O)[C@H](CCCNC(=N)N)NC(=O)[C@H](Cc1ccccc1)NC(=O)[C@H](Cc1ccccc1)NC(=O)[C@H](CC(=O)O)NC(=O)CNC(=O)[C@H](CC(C)C)NC(=O)[C@@H](N)CC(C)C)C(=O)NCC(=O)N[C@@H](CCCCN)C(=O)N[C@@H](CCC(=O)O)C(=O)N[C@@H](Cc1ccccc1)C(=O)N[C@@H](CCCCN)C(=O)N[C@@H](CCCNC(=N)N)C(=O)N[C@H](C(=O)N[C@H](C(=O)N[C@@H](CCC(N)=O)C(=O)N[C@@H](CCCNC(=N)N)C(=O)N[C@H](C(=O)N[C@@H](CCCCN)C(=O)N[C@@H](CC(=O)O)C(=O)N[C@@H](Cc1ccccc1)C(=O)N[C@@H](CC(C)C)C(=O)N[C@@H](CCCNC(=N)N)C(=O)N[C@@H](CC(N)=O)C(=O)N[C@@H](CC(C)C)C(=O)N[C@H](C(=O)N1CCC[C@H]1C(=O)N[C@@H](CCCNC(=N)N)C(=O)N[C@H](C(=O)N[C@@H](CCC(=O)O)C(=O)N[C@@H](CO)C(=O)O)[C@@H](C)O)C(C)C)[C@@H](C)CC)C(C)C)[C@@H](C)CC,–,–,–,inactive,–
CC[C@H](C)[C@H](NC(=O)[C@H](CC(C)C)NC(=O)[C@H](C)NC(=O)[C@@H]1CCCN1C(=O)[C@H](CCCNC(=N)N)NC(=O)[C@@H](N)Cc1ccccc1)C(=O)N[C@H](C(=O)N[C@@H](CCCNC(=N)N)C(=O)N[C@H](C(=O)N[C@@H](CCCCN)C(=O)NCC(=O)N[C@H](C(=O)N[C@@H](CCCNC(=N)N)C(=O)N[C@@H](CC(C)C)C(=O)O)[C@H](C)O)[C@H](C)O)C(C)C [Hyposin-5] (H-FRPALIVR[aThr]KG[aThr]RL-OH),> 61.4 µM,> 61.4 µM,–,–,–
CC[C@H](C)[C@H](NC(=O)[C@@H]1CCCN1C(=O)[C@H](Cc1cnc[nH]1)NC(=O)[C@H](CCCCN)NC(=O)[C@@H]1CCCN1C(=O)[C@@H](N)CCCNC(=N)N)C(=O)N[C@@H](CCCCN)C(=O)N[C@@H](Cc1cnc[nH]1)C(=O)N[C@@H](CCC(N)=O)C(=O)NCC(=O)N[C@@H](CC(C)C)C(=O)N1CCC[C@H]1C(=O)N[C@@H](CCC(N)=O)C(=O)N[C@@H](CCC(=O)O)C(=O)N[C@H](C(=O)N[C@@H](CC(C)C)C(=O)N[C@@H](CC(N)=O)C(=O)N[C@@H](CCC(=O)O)C(=O)N[C@@H](CC(N)=O)C(=O)N[C@@H](CC(C)C)C(=O)N[C@@H](CC(C)C)C(=O)N[C@@H](CCCNC(=N)N)C(=O)N[C@@H](Cc1ccccc1)C(=O)O)C(C)C [ISRACIDIN],> 36.2 µM,> 36.2 µM,–,–,–
CC[C@H](C)[C@H](NC(=O)[C@H](CO)NC(=O)[C@H](CC(C)C)NC(=O)[C@H](Cc1ccccc1)NC(=O)CN)C(=O)N[C@@H](CC(C)C)C(=O)N[C@@H](CCCCN)C(=O)N[C@@H](CCCCN)C(=O)N[C@H](C(=O)N[C@@H](CC(C)C)C(=O)N1CCC[C@H]1C(=O)N[C@@H](CCCCN)C(=O)N[C@H](C(=O)N[C@@H](CCSC)C(=O)N[C@@H](C)C(=O)N[C@@H](Cc1cnc[nH]1)C(=O)N[C@@H](CCSC)C(=O)N[C@@H](CCCCN)C(N)=O)C(C)C)C(C)C [MELECTIN],7.75 µM,–,–,–,–
CC[C@H](C)[C@H](NC(=O)[C@H](CCCNC(=N)N)NC(=O)[C@H](CC(C)C)NC(=O)[C@H](CCC(N)=O)NC(=O)[C@H](CCCCN)NC(=O)[C@H](CC(C)C)NC(=O)[C@H](CC(C)C)NC(=O)[C@H](CC(C)C)NC(=O)[C@@H](NC(=O)[C@H](CCCCN)NC(=O)[C@H](CC(=O)O)NC(=O)[C@H](C)NC(=O)[C@@H](NC(=O)[C@H](CCCCN)NC(=O)[C@H](CCCCN)NC(=O)[C@H](CC(=O)O)NC(=O)[C@@H](NC(=O)[C@@H](N)Cc1cnc[nH]1)C(C)C)C(C)C)C(C)C)C(=O)N[C@@H](CCSC)C(=O)N[C@@H](CCCNC(=N)N)C(=O)N[C@@H](CC(C)C)C(=O)N[C@@H](CC(C)C)C(=O)N[C@H](C(=O)N[C@@H](CCCNC(=N)N)C(=O)N[C@@H](CC(C)C)C(=O)O)[C@@H](C)O [SPINIGERIN],> 33.3 µM,3.05 µM,> 10.9,–,–
Cc1cn([C@H]2C[C@H](N=[N+]=[N-])[C@@H](CO)O2)c(=O)[nH]c1=O [ZIDOVUDINE],> 0.5 µM,–,–,–,–
H-FFHHIFRGIVHVGKTIHRLVTG-OH [Piscidin 3],6.9 µM,–,–,–,–
H-GAWKNFWSSLRKGFYDGEAGRAIRR-OH,> 34.1 µM,> 34.1 µM,–,–,–
H-GFGKAFHSVSNFAKKHKTA-NH2 [STYELIN A],> 48.5 µM,> 48.5 µM,–,–,–
H-GFKDLLKGAAKALVKTVLF-NH2 [Ascaphin-8],2.9 µM,1.2 µM,2.4,–,–
H-GFKRIVQRIKDFLRNLV-NH2,10.8 µM,0.76 µM,14.2,–,–
H-GFLDIIEKIAKSW-OH,> 65.8 µM,10.5 µM,> 6.3,–,–
H-GIFDKLAKEISIW-OH,> 65.8 µM,> 65.8 µM,–,–,–
H-GIIDIAKKLFESW-OH,> 65.8 µM,20.1 µM,> 3.3,–,–
H-GIWDTIKSMGKVFAGKILQNL-NH2 [Brevinin-2],7.42 µM,1.65 µM,4.49,–,–
H-GIWSDLAEIIKKF-OH,> 65.8 µM,–,–,–,–
H-GKPRPYSPRPTSHPRPIRV-OH [DROSOCIN],> 45.5 µM,> 45.5 µM,–,–,–
H-GLADFLNKAVGKVVDFVKS-NH2 [Desertcolin 1],> 49.9 µM,> 49.9 µM,–,–,–
H-GLFDIIKKIAESW-OH,37 µM,11.7 µM,3.2,–,–
H-GLKKLLGKLLKKLGKLLLK-OH,25.1 µM,> 47.5 µM,< 0.5,Active,–
H-GLLGLLGSVVSHVVPAIVGHF-NH2 [Maculatin 1.3],8.02 µM,4 µM,2.01,–,–
H-GLNTLKKVFQGLHEAIKLINNHVQ-OH,> 36.8 µM,35.7 µM,–,–,–

Molecule,CC50 at 144 h [1],"EC50 [2, 4]",selectivity ratio [3],Activity (Escherichia coli),EC50 ([2]; cem-ss)
H-GLRRLLGRLLRRLGRLLLR-OH,25.7 µM,4.4 µM,5.8,–,–
H-GLRSKIWLWVLLMIWQESNKFKKM-OH,> 32.9 µM,31.6 µM,> 1.04,–,–
H-GLRSRIWLWVLLMIWQESNRFKRM-OH,> 32.1 µM,1.25 µM,> 25.7,–,–
H-GLWEKIDKFASII-OH,> 65.8 µM,> 65.8 µM,–,–,–
H-GMASKAGAIAGKIAKVALKAL-NH2,> 50.8 µM,> 50.8 µM,–,–,–
H-GNNRPVYIPQPRPPHPRI-OH [Apidaecin IA],> 47.4 µM,> 47.4 µM,–,–,–
H-GWFDIIKKIASEL-OH,38.9 µM,10.7 µM,3.6,–,–
H-GWFDVVKHIAKRF-NH2,10.6 µM,2.99 µM,3.55,–,–
H-GWLKKIESIIDAF-OH,> 65.8 µM,29.5 µM,> 2.2,–,–
H-IKWKKLLRAAKRIL-NH2,1.3 µM,> 57.6 µM,< 0.02,–,–
H-ILGPVLGLVSDTLDDVLGIL-OH,> 49.4 µM,> 49.4 µM,–,–,–
H-ILGPVLGLVSRTLRRVLGIL-OH,8.7 µM,2.2 µM,3.9,–,–
H-INLKAIAALAKKLL-OH,> 67.6 µM,> 67.6 µM,–,–,–
H-IWLTALKFLGKHAAKHLAKQQLSKL-OH [Lycotoxin I],2.4 µM,> 35.2 µM,< 0.07,–,–
H-KGRGKQGGKVRAKAKTRSS-OH [Parasin I],> 50 µM,> 50 µM,–,–,–
H-LLKELWTKIKGAGKAVLGKIKGLL-OH [Ponericin L2],24.7 µM,–,17.6,–,1.4 µM
H-NLVSGLIEARKYLEQLHRKLKNRKV-OH,> 33.3 µM,> 33.3 µM,–,–,–
H-RQRVEELSKFSKKGAAARRRK-OH [Misgurin],> 40 µM,> 40 µM,–,–,–
H-SLSRFLRFLKIVYRRAF-NH2,8.6 µM,0.83 µM,10.4,–,–
H-SWKSMAKKLKEYMEKLKQRA-OH [Latarcin 3a],> 40.3 µM,32.7 µM,> 1.23,–,–
H-VDKPDYRPRPRPPNM-OH [Metalnikowin I],> 54.4 µM,> 54.4 µM,–,–,–
H-VFQFLGRIIHHVGNFVHGFSHVF-OH [Clavanin B],37.1 µM,7.1 µM,> 5.18,–,–

# — ChEMBL document CHEMBL1240406, “Identification of novel human immunodeficiency virus type 1-inhibitory peptides based on the antimicrobial peptide database” (Antimicrob Agents Chemother, 2010)
